High-throughput results from PubChem BioAssay.
In the library only some 1.9% were active in any assay of this set; here they are far more common.
IMP-1 inh-1: inhibitors of Pseudomonas aeruginosa IMP-1 metallo-beta-lactamase; purified IMP-1, nitrocefin hydrolysis, epi-absorbance fluorescence; inhibition, % at 5.6 µM; 0.45% of 290,000 active; AID 1556;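 active = inhibition above the mean plus 3 SD of all compounds in the same screening run, cut at about 4.5% in these data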
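System: Purified recombinant IMP-1 metallo-beta-lactamase enzyme | Measured by: Fluorescence quenching readout, ex 480/em 530 nm | Replication: Singlicate | Incubation: 15 min preincubation plus 25 min reaction at 25 °C | Evaluation: Percent inhibition from optical density relative to buffer-blank wells | Benchmarks: DMSO with and without IMP-1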
VIM-2 inh: inhibitors of Pseudomonas aeruginosa VIM-2 metallo-beta-lactamase; 0.89% of 290,000 active; AID 1527; inhibition, % at 5.6 µM; purified VIM-2, nitrocefin hydrolysis, epi-absorbance fluorescence;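 active = inhibition above the mean of all tested compounds plus 3 SD, cutoff set per screening run, cut at about 7.5% in these data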;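 note: red hydrolysis product quenches plate fluorescence so inhibitors raise well fluorescence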
NS3 helicase inh: inhibitors of Hepatitis C virus NS3 helicase | NS3 helicase DNA unwinding, Cy5 molecular beacon fluorescence | inhibition, % at 10.9 µM | 0.56% of 290,000 active;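 active = inhibition above the mean of all tested compounds plus 3 SD, set per campaign, cut at about 35% in these data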
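Test system: hepatitis C virus NS3 helicase domain fragment enzyme. Also added: annealed dual-labelled DNA beacon duplex, ATP-started. Timing: 60 min unwinding reaction at 25 °C after ATP addition. Technique: Cy5 fluorescence. Measure: % inhibition of unwinding.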
FID counter: counter-screen for HCV NS3 helicase inhibitors: DNA intercalator displacement. 0.17% of 290,000 active. DNA fluorescent intercalator displacement, fluorescence. inhibition, % at 7.9 µM; in the data active = inhibition above about 37%;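 note: higher means more ethidium bromide displaced from hairpin DNA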
IMP-1 inh-2: IMP-1 inhibition, counter-screen for VIM-2 inhibitors; inhibition, % at 5.6 µM; purified IMP-1, nitrocefin hydrolysis, epi-absorbance fluorescence; shares compounds with VIM-2 inh; 1,300 tested, under 10 active; call rule not given here
VIM-2 FRET ctr: VIM-2 FRET inhibition, artifact counter-screen; purified VIM-2, CCF2 FRET substrate hydrolysis; shares compounds with VIM-2 inh; inhibition, % at 5.6 µM; 23% of 1,300 active;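 active = inhibition above the mean of all tested compounds plus 3 SD, cut at about 19% in these data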
TEM-1 inh: selectivity counter-screen for VIM-2 inhibitors: E. coli TEM-1 inhibitors; shares compounds with VIM-2 inh; Purified TEM-1, nitrocefin hydrolysis, epi-absorbance fluorescence; inhibition, % at 5.6 µM; 3% of 1,300 active;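 active = inhibition above that campaign's mean inhibition plus 3 SD, cut at about 0.46% in these data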
Target sequence (P62593 whole entry, looked up): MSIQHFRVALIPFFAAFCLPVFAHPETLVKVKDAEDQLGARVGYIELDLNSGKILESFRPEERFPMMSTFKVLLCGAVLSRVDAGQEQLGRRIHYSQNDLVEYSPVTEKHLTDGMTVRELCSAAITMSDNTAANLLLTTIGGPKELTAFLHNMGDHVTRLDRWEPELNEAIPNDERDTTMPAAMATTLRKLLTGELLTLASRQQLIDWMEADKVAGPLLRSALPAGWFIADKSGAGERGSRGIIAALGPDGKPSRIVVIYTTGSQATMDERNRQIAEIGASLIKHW
VIM-2 inh conf: confirmation of P. aeruginosa VIM-2 metallo-beta-lactamase inhibitors; shares compounds with VIM-2 inh; purified VIM-2, nitrocefin hydrolysis, epi-absorbance; inhibition, % at 5.6 µM; 96% of 1,300 active; AID 2187;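 active = inhibition of the VIM-2 beta-lactamase enzyme above about 11% from the earlier first-round screen, limit read from the data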
Numbers stand for hits; 0 = inactive; - = no result given.

SMILES | IMP-1 inh-1 | VIM-2 inh | NS3 helicase inh | FID counter | IMP-1 inh-2 | VIM-2 FRET ctr | TEM-1 inh | VIM-2 inh conf
CCOC(=O)CCC(=O)NNC(=O)COc1ccc(C(C)C)cc1Br | 0 | 0 | 0 | 0 | - | - | - | -
Cc1ccc(-c2nn3c(C)nnc3c3ccccc23)cc1S(=O)(=O)N1CCN(CCO)CC1 | 0 | 61 | 0 | 0 | 0 | 0 | 0 | 73
CC(C)(C)NC(=O)NCC1CCCC1NC(=O)NC(C)(C)C (configuration not stated) | 0 | 0 | 0 | 0 | - | - | - | -
C#CCOCCOCCOCCNc1nc(N2CCOCC2)nc(N2CCN(C(=O)[C@H](Cc3ccc(O)cc3)n3cc([C@@H](N)C(C)CC)nn3)CC2)n1 (some centres not stated) | 0 | 0 | 0 | 0 | - | - | - | -
CCCCN(CC)CCNC(=O)c1cc2c(=O)n(C)c3ccccc3c2n1C | 0 | 21 | 0 | 0 | 0 | 0 | 0 | 30
COc1ccc(CCn2c(SCCN3CCCCC3)nc3ccccc3c2=O)cc1OC | 0 | 75 | 0 | 0 | 0 | 0 | 0 | 84
O=C(CS(=O)(=O)Cc1ccccc1)NCc1ccco1 | 0 | 0 | 0 | 0 | - | - | - | -
CCCc1cc(NCCCN(C)C)n2c(nc3ccccc32)c1C#N | 0 | 21 | 0 | 0 | 0 | 0 | 2.0 | 35
COc1ccc(-c2cc(C(F)(F)F)nc(SCCC(=O)N3CCN4CCCC4C3)n2)cc1 (configuration not stated) | 0 | 13.1 | 0 | 0 | 0 | 0 | 0 | 29.2
COc1cccc2cc(C(=O)CS(=O)(=O)c3ccc(Cl)cc3)c(=O)oc12 | 0 | 0 | 0 | 0 | - | - | - | -
Cc1cc2nc3c(nc2cc1C)C(O)=C3O | 0 | 0 | 0 | 0 | - | - | - | -
Cc1ccc(CN(Cc2cc3cccc(C)c3[nH]c2=O)C(=S)NCCCN(C)C)cc1 | 0 | 0 | 0 | 0 | - | - | - | -
CN(C(=S)NCCN1CCOCC1)C(c1ccccc1)c1ccccc1 | 0 | 0 | 0 | 0 | - | - | - | -
CCc1nn(CC(=O)N2CCN(CC)CC2)c(=O)c2cc3sccc3n12 | 0 | 41 | 0 | 0 | 0 | 0 | 0 | 50
COCCCNC(=O)c1cc2c(=O)n3cccc(C)c3nc2s1 | 0 | 18 | 0 | 0 | 0 | 0 | 0 | 23
Cc1cc(OCCCn2ccnc2)ccc1[N+](=O)[O-] | 0 | 28 | 0 | 0 | 0 | 0 | 0 | 39
Cc1ccc(-c2nn(C)c(=O)c3ccccc23)cc1S(=O)(=O)NCCN(C)C | 0 | 37 | 0 | 0 | 0 | 0 | 0 | 51
CN1CCN(CC(=O)Nc2cc(N(C)C)nc3ccccc23)CC1 | 0 | 19 | 0 | 73 | 0 | 0 | 0 | 38
S=c1[nH]nc(-c2ccco2)n1C1CCCCC1 | 0 | 24.6 | 0 | 0 | 0 | 52.4 | 0 | 34.1
Cc1ccc(S(=O)(=O)N(C)CC(=O)NCCCn2ccnc2)cc1 | 0 | 0 | 0 | 0 | - | - | - | -
CCCN(CCC)CCCNC(=O)c1cc2c(-c3ccc(OC)c(OC)c3)nn(C)c2s1 | 0 | 12 | 0 | 0 | 0 | 0 | 0 | 24
Cc1ccccc1-n1c(C)n[nH]c1=S | 0 | 0 | 0 | 0 | - | - | - | -
CN1CCN(c2ccc(NC(=O)c3ccc4c(c3)OCCO4)cc2)CC1 | 0 | 18 | 0 | 0 | 0 | 0 | 0 | 34
CSc1cccc(NC(=O)CCCNC(=O)c2ccc(Cl)cc2)c1 | 0 | 0 | 0 | 0 | - | - | - | -
O=C1C2C3C=CC(CC3)C2C(=O)N1c1cccc(Br)c1 (configuration not stated) | 0 | 0 | 0 | 0 | - | - | - | -
SMILES | IMP-1 inh-1 | VIM-2 inh | NS3 helicase inh | FID counter | IMP-1 inh-2 | VIM-2 FRET ctr | TEM-1 inh | VIM-2 inh conf
CCCc1[nH]c2ccc(C(=O)OC)cc2c1CCC | 0 | 0 | 0 | 0 | - | - | - | -
C=CCn1c(C2CC2)n[nH]c1=S | 0 | 15.2 | 0 | 0 | 0 | 36.5 | 0 | 23.1
Cn1cc(Cl)c(/C(N)=N/OC(=O)c2ccccc2C(F)(F)F)n1 | 0 | 0 | 0 | 0 | - | - | - | -
COc1ccc(Nc2cc(C)nc3nc(C)nn23)cc1Cl | 0 | 18.6 | 0 | 0 | 0 | 0 | 0 | 29.1
CCSc1nncn1/N=C/c1ccc(OC)c(OC)c1 | 0 | 23.9 | 0 | 0 | 0 | 0 | 0 | 41.3
C=CCc1c(C)c(C#N)c2nc3ccccc3n2c1NCCN(C)C | 0 | 0 | 0 | 0 | - | - | - | -
CSc1nnc2c3cc(F)ccc3n(C)c2n1 | 0 | 14 | 0 | 0 | 0 | 0 | 0 | 24
Cc1cc(C)n(Cc2ccc(F)cc2)c(=O)c1C#N | 0 | 0 | 0 | 0 | - | - | - | -
NC(=O)c1ccsc1NC(=O)CSc1nnc(Nc2ccccc2)s1 | 0 | 0 | 0 | 0 | - | - | - | -
CCCOc1ccc(-c2c(C(=O)N/N=C/c3cccnc3)nnn2-c2nonc2N)cc1 | 0 | 0 | 0 | 0 | - | - | - | -
CCc1cc(=O)oc2cc(C)cc(OCC(=O)NC3CCN(Cc4ccccc4)CC3)c12 | 0 | 12.8 | 0 | 0 | 0 | 0 | 0 | 23.6
S=c1[nH]nc(C2CC2)n1Cc1ccco1 | 0 | 25.4 | 0 | 0 | 0 | 56.0 | 0 | 35.6
O=[N+]([O-])c1cc(-c2ccc(/C=N\n3cnnc3)o2)cc([N+](=O)[O-])c1 | 0 | 54.4 | 0 | 0 | 0 | 0 | 0 | 66.0
CC(=O)Oc1ccc(C(=O)Nc2cccnc2)cc1 | 0 | 0 | 0 | 0 | - | - | - | -
Cc1c(C)c2ccc(OC(C)C(=O)NCCCn3ccnc3)c(C)c2oc1=O (configuration not stated) | 0 | 44.6 | 0 | 0 | 0 | 0 | 0 | 53.7
COc1cc(Nc2cc(C)nc3nc(C)nn23)cc(OC)c1OC | 0 | 12.7 | 0 | 0 | 0 | 0 | 0 | 32.9
C=CCOC(=O)c1ccc(N2CCN(c3ccccc3)CC2)nc1 | 0 | 0 | 0 | 0 | - | - | - | -
CN1CCN(c2cc(N3CCN(C(=O)c4ccco4)CC3)c3c4c(onc24)-c2ccccc2C3=O)CC1 | 0 | 17 | 0 | 0 | 0 | 0 | 0 | 24
Cc1cccc(C(=O)NC2CC3CCCC(C2)N3Cc2ccccc2)c1 (configuration not stated) | 0 | 0 | 0 | 0 | - | - | - | -
Clc1nc(-c2cccnc2)nc2scc(-c3ccccc3)c12 | 0 | 0 | 0 | 0 | - | - | - | -
CCN(CC)CCCNC(=O)c1cc2nc3c(c(C(F)(F)F)n2n1)CCc1ccccc1-3 | 0 | 13 | 0 | 0 | 0 | 0 | 0 | 15
CCc1c(C)sc(NC(=O)/C=C/C(=O)O)c1C(N)=O | 0 | 0 | 0 | 0 | - | - | - | -
CC(Oc1ccc2c3c(c(=O)oc2c1)CCCC3)C(=O)NCc1ccncc1 (configuration not stated) | 0 | 25 | 0 | 0 | 0 | 0 | 0 | 38
COCCn1c(-c2ccc(Br)cc2)csc1=Nc1cccnc1 | 0 | 0 | 0 | 0 | - | - | - | -
O=C1c2ccccc2-c2nc3ccccc3cc21 | 0 | 12 | 0 | 0 | 0 | 0 | 0 | 17
CCN1/C(=C/C(C)=O)Sc2ccc(OC)cc21 | 0 | 0 | 0 | 0 | - | - | - | -
